Experimental data taken from ChEMBL document CHEMBL1142184, “Treatment and outcomes of infections by methicillin-resistant Staphylococcus aureus at an ambulatory clinic” (2007).

Assays:
Staphylococcus aureus [1] = assay: Antibacterial activity against methicillin-susceptible Staphylococcus aureus isolates from skin or soft tissue infection outpatients; assay type: functional
Method in brief: (§1)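 Isolates came from S. aureus-positive wound cultures. Clinicians took these at their discretion when resistant infection was suspected, in clinic patients with signs or symptoms of skin or soft tissue infection. Only cases with recorded antibiotic sensitivities were included. Nasal carriage cultures and outside-hospital cases lacking culture data were excluded. Yearly susceptibility trends used the Mantel score test, two-sided.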

Staphylococcus aureus [2] = assay: Antibacterial activity against methicillin-resistant Staphylococcus aureus isolates from skin or soft tissue infection outpatients; assay type: functional; method in brief: as §1

SMILES	Activity (Staphylococcus aureus [1]) [%]	Activity (Staphylococcus aureus [2]) [%]
CN[C@H](CC(C)C)C(=O)N[C@H]1C(=O)N[C@@H](CC(N)=O)C(=O)N[C@H]2C(=O)N[C@H]3C(=O)N[C@H](C(=O)N[C@H](C(=O)O)c4cc(O)cc(O)c4-c4cc3ccc4O)[C@H](O)c3ccc(c(Cl)c3)Oc3cc2cc(c3O[C@@H]2O[C@H](CO)[C@@H](O)[C@H](O)[C@H]2O[C@H]2C[C@](C)(N)[C@H](O)[C@H](C)O2)Oc2ccc(cc2Cl)[C@H]1O [VANCOMYCIN]	0	0
O=C(O)c1cn(C2CC2)c2cc(N3CCNCC3)c(F)cc2c1=O [CIPROFLOXACIN]	8.8	78.5
Cc1nnc(SCC2=C(C(=O)O)N3C(=O)[C@@H](NC(=O)Cn4cnnn4)[C@H]3SC2)s1 [CEFAZOLIN]	0	100
CN(C)[C@@H]1C(O)=C(C(N)=O)C(=O)[C@@]2(O)C(O)=C3C(=O)c4c(O)cccc4[C@@](C)(O)[C@H]3C[C@@H]12 [TETRACYCLINE]	0	53.8
CO[C@H]1/C=C/O[C@@]2(C)Oc3c(C)c(O)c4c(O)c(c(/C=N/N5CCN(C)CC5)c(O)c4c3C2=O)NC(=O)/C(C)=C\C=C\[C@H](C)[C@H](O)[C@@H](C)[C@@H](O)[C@@H](C)[C@H](OC(C)=O)[C@@H]1C [RIFAMPIN]	0	
O=C(N[C@H](CO)[C@H](O)c1ccc([N+](=O)[O-])cc1)C(Cl)Cl [CHLORAMPHENICOL]	0	
CCC[C@@H]1C[C@@H](C(=O)NC(C(C)Cl)[C@H]2O[C@H](SC)[C@H](O)[C@@H](O)[C@H]2O)N(C)C1 (single isomer, unassigned) [CLINDAMYCIN]	7	48.2
CC[C@H]1OC(=O)[C@H](C)[C@@H](O[C@H]2C[C@@](C)(OC)[C@@H](O)[C@H](C)O2)[C@H](C)[C@@H](O[C@@H]2O[C@H](C)C[C@H](N(C)C)[C@H]2O)[C@](C)(O)C[C@@H](C)C(=O)[C@H](C)[C@@H](O)[C@]1(C)O [ERYTHROMYCIN]	57.9	93.8
C[C@H]1COc2c(N3CCN(C)CC3)c(F)cc3c(=O)c(C(=O)O)cn1c23.C[C@H]1COc2c(N3CCN(C)CC3)c(F)cc3c(=O)c(C(=O)O)cn1c23.O [LEVOFLOXACIN]	0	33.3
